# ChEMBL document CHEMBL2021876, “New pyridobenzoxazepine derivatives derived from 5-(4-methylpiperazin-1-yl)-8-chloro-pyrido[2,3-b][1,5]benzoxazepine (JL13): chemical synthesis and pharmacological evaluation” (J Med Chem, 2012)
# How the values were obtained:
# Caudate-putamen = test: In vivo displacement of [3H]Nemonapride from dopamine D4 receptor in Sprague-Dawley rat lateral part of caudate putamen at 13.75 mg/kg, ip qd for 28 days by autoradiography relative to control; assay type: functional; settings: route intraperitoneal
# [1] = target: D(2) dopamine receptor (Rattus norvegicus) (UniProt P61169); test: In vivo displacement of [3H]Nemonapride from dopamine D2 receptor in Sprague-Dawley rat dorsolateral frontal cortex at 13.75 mg/kg, ip qd for 28 days by autoradiography relative to control; assay type: functional, organism-based; set-up: dose 13.75 mg/kg
# Outline: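 Male Sprague-Dawley rats, N = 8/group, daily ip dosing for 28 days with vehicle controls; cryostat sections (10 μm) preincubated 1 h RT. Incubation 1 h RT in 50 mM Tris-HCl pH 7.4, 120 mM NaCl, 5 mM KCl, 2 mM CaCl2, 1 mM MgCl2 with 1 nM [3H]nemonapride, 0.5 μM DTG, 0.1 μM pindolol. Nonspecific: 10 μM S(−)-sulpiride. Values fmol/mg tissue, % of control.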
# [2] = In vivo displacement of [3H]SCH-23390 from dopamine D1 receptor in Sprague-Dawley rat medial-prefrontal cortex at 13.75 mg/kg, ip qd for 28 days by autoradiography relative to control; assay type: functional; settings: route intraperitoneal
# Outline: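 Forebrain sections from male Sprague-Dawley rats (N = 8/group) after 28 days of daily ip injections versus vehicle. Incubation 1 h RT in 50 mM Tris-HCl pH 7.4, 120 mM NaCl, 5 mM KCl, 2 mM CaCl2, 1 mM MgCl2 with 1 nM [3H]SCH-23390 and 100 nM ketanserin. Nonspecific: 1 μM cis-flupenthixol. Saturating conditions; fmol/mg tissue, % of control.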
# [3] = target: T1, D(4) dopamine receptor (Homo sapiens) (UniProt P21917); test: Displacement of [3H]-YM09151-2 from human cloned dopamine D4 receptor expressed in insect Sf9 cells at 10^-6 M after 60 mins by liquid scintillation counting
# T1 sequence (whole entry): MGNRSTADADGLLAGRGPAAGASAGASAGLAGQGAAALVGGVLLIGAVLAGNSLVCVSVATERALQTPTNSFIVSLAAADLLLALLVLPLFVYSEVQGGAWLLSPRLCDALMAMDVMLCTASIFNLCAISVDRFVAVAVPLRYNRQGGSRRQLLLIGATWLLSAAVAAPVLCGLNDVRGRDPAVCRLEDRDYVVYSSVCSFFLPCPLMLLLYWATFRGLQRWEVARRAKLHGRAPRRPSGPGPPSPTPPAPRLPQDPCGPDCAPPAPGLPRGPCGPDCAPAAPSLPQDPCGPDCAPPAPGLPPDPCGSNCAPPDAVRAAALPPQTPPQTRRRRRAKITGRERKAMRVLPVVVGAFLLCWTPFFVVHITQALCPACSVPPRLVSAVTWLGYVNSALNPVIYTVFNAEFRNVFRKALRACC
# Sequence of D(2) dopamine receptor (Rattus norvegicus) (P61169 whole entry): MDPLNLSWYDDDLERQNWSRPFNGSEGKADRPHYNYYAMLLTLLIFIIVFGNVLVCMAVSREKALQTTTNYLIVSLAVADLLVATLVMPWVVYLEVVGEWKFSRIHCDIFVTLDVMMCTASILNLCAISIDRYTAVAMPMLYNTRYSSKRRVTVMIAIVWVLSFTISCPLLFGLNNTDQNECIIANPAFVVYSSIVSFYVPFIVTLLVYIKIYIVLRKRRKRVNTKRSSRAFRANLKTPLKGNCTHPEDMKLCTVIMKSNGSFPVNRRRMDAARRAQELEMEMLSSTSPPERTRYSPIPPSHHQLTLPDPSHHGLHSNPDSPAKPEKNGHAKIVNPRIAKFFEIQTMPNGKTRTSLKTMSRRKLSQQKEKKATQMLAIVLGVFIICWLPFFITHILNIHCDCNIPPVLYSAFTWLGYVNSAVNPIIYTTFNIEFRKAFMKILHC
structure (smiles),measurement,setting,value
Clc1ccc2c(c1)N=C(N1CCNCC1)c1cccnc1O2,inhibition in vivo at 13.75 mg/kg,Caudate-putamen,152%
same,inhibition,[1],103%
same,inhibition in vivo at 13.75 mg/kg,[2],97%
same,inhibition,[3],28%
